We go through seven compounds from publication PMC10515777 (bioRxiv, 2024).

The target in one data set is WT CFTR (Homo sapiens, UniProt P13569). In words: Inside-out patch clamp recording of macroscopic currents, WT CFTR. Format: biochemical. Particulars: for change of CFTR currents: enantiomers perfused at 100 M, inside-out patches, 3 mM ATP. The method in brief:
(§1)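 WT, S308A or Y304A CFTR (mutants made by site-directed mutagenesis), C-terminally GFP-tagged in BacMam vector, transfected into CHO cells, then 2% FBS at 30 °C for 2 days. Excised inside-out patches were phosphorylated with 25 units/ml PKA plus 3 mM ATP and held at −30 mV, 25 °C, pH 7.4 NMDG solutions. Fold stimulation is the current ratio with/without perfused compound. Dose-response currents were normalized to pre-titration ATP current and fitted for EC50. Means ± SE of patches.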
(In patch-clamp work, channel activity is measured electrically.)

Another data set deals with S308A CFTR (Homo sapiens, UniProt P13569, S308A). In words: Inside-out patch clamp recording, S308A CFTR. It counts as biochemical. The settings on record: inside-out patches, 3 mM ATP. The method in brief:
as §1

The next data set deals with Y304A CFTR (Homo sapiens, UniProt P13569, Y304A). The experiment in a line: Inside-out patch clamp recording, Y304A CFTR. The settings on record: inside-out patches, 3 mM ATP. It counts as biochemical. The method in brief:
as §1

For data set [1] the following is noted: ref [8]; cited from earlier work.
The conditions of data set [2]: ref [9],[10]; cited from earlier work.

Sequence of WT CFTR (P13569 whole entry, the tested form may be a part): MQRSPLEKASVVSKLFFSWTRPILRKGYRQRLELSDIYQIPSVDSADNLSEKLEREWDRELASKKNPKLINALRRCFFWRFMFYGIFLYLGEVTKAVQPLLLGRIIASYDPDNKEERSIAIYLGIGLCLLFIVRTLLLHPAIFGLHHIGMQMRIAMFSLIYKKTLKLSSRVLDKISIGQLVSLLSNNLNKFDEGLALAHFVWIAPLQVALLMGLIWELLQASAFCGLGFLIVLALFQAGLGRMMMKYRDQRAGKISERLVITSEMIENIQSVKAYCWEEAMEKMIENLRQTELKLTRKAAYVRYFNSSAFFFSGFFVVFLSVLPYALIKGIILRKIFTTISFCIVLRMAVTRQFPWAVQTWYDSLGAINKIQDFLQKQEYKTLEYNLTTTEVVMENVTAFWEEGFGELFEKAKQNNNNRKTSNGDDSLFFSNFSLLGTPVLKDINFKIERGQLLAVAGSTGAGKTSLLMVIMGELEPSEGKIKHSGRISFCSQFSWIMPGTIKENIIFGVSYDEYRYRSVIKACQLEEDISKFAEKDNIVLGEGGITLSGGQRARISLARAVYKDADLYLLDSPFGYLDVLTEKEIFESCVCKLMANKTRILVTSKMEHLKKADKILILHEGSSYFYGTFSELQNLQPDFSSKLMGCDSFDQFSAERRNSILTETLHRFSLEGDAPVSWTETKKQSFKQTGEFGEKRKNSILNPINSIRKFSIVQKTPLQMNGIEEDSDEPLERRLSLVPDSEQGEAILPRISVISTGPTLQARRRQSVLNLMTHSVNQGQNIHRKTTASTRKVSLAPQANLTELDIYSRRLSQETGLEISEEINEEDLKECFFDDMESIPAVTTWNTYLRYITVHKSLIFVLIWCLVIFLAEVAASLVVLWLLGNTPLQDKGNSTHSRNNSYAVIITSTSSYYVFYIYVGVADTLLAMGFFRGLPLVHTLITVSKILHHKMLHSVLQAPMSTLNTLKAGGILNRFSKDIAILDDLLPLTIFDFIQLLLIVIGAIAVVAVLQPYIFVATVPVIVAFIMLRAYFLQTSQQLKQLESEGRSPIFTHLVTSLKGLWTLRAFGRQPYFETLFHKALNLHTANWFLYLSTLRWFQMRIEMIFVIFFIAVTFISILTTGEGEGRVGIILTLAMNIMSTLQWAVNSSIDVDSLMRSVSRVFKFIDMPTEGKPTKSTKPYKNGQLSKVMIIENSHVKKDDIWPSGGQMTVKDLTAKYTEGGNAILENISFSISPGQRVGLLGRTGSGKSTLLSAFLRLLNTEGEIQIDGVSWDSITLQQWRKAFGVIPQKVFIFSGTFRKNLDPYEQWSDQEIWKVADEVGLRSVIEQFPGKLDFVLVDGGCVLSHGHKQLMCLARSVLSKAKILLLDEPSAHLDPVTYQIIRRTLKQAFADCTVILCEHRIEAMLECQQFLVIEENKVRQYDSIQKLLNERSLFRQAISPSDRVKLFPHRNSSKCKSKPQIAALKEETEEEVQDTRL
Sequence of Y304A CFTR (P13569 whole entry Y304A): as the sequence (P13569 whole entry, the tested form may be a part) above, with Y304A counted along it
Sequence of S308A CFTR (P13569 whole entry S308A): as the sequence (P13569 whole entry, the tested form may be a part) above, with S308A counted along it

On to `C[C@H](COc1ccccc1)C(=O)n1nc(N)c2ccc(F)cc21` [(R)-’853, (R)-1-(3-Amino-6-fluoro-1H-indazol-1-yl)-2-methyl-3-phenoxypropan-1-one], for which, at WT CFTR, the “change of CFTR currents” value amounted to 0.89 fold.
Usually EC50 stands for the concentration at which the effect is half-maximal. A lower EC50 goes with higher potency in that assay. Take `C[C@@H](COc1ccc(F)cc1)C(=O)n1nc(N)c2ccc(F)cc21` [(S)-SX263, (S)-1-(3-Amino-6-fluoro-1H-indazol-1-yl)-3-(4-fluorophenoxy)-2-methylpropan-1-one]: the response on WT CFTR was half-maximal at 0.136 ± 0.06 µM (EC50).
`C[C@@H](COc1ccccc1)C(=O)n1nc(N)c2ccc(F)cc21` [(S)-’853, (S)-1-(3-Amino-6-fluoro-1H-indazol-1-yl)-2-methyl-3-phenoxypropan-1-one]: at WT CFTR, a half-maximal effect (EC50) was put at 2.1 ± 0.9 µM and the “change of CFTR currents” value was 1.5 fold. The “effect of alanine substitution S308A on compound activity” value at S308A CFTR is on record as “abolished the potentiating effect”. The “effect of alanine substitution Y304A on compound activity” value on Y304A CFTR is recorded as “abolished the potentiating effect”.
`C[C@@H](COc1ccccc1)C(=O)n1nc(N)c2ccc(CO)cc21` [Compound I1408, (S)-1-(3-Amino-6-(hydroxymethyl)-1H-indazol-1-yl)-2-methyl-3-phenoxypropan-1-one] displayed an EC50 on WT CFTR of 0.093 ± 0.042 µM.
By IC50 is commonly meant the point on the concentration scale where inhibition reaches its midpoint. Low readings indicate greater potency, high ones weaker potency. Turning to `C[C@H](COc1ccccc1)C(=O)n1ncc2ccc(C(N)=O)cc21` [Compound I1412, (R)-1-(2-Methyl-3-phenoxypropanoyl)-1H-indazole-6-carboxamide], the IC50 on WT CFTR came to 21 µM. For the same compound, the “effect of alanine substitution S308A on compound activity” value at S308A CFTR is listed as “eliminated the activity”. Further, the “effect of alanine substitution Y304A on compound activity” value at Y304A CFTR is listed as “eliminated the activity”.
Consider `C[C@H](COc1ccccc1)C(=O)n1nc(N)c2ccc(C(N)=O)cc21` [Compound I1422, (R)-3-Amino-1-(2-methyl-3-phenoxypropanoyl)-1H-indazole-6-carboxamide], for which the IC50 at WT CFTR was 41 µM.
On to `CC(C)(C)c1cc(C(C)(C)C)c(NC(=O)c2c[nH]c3ccccc3c2=O)cc1O` [Ivacaftor, N-(2,4-di-tert-butyl-5-hydroxyphenyl)-4-oxo-1,4-dihydroquinoline-3-carboxamide], for which the water solubility in data set [1] was below 0.05 µg/mL. Further, the “bound to plasma proteins” value in data set [2] is given as 99%.
